Assay results reported in ChEMBL document CHEMBL1141882, “Synthesis and biological testing of purine derivatives as potential ATP-competitive kinase inhibitors” (J Med Chem, 2005).

What was measured:
[1] = molecular target: Rho-associated protein kinase 2 (Homo sapiens) (UniProt O75116); assay: Inhibition of human Rho-dependent protein kinase-II at 30 uM
[2] = molecular target: RAC-alpha serine/threonine-protein kinase (Homo sapiens) (UniProt P31749); assay: Inhibition of human Protein kinase B alpha at 30 uM
Sequence of RAC-alpha serine/threonine-protein kinase (Homo sapiens) (P31749 whole entry): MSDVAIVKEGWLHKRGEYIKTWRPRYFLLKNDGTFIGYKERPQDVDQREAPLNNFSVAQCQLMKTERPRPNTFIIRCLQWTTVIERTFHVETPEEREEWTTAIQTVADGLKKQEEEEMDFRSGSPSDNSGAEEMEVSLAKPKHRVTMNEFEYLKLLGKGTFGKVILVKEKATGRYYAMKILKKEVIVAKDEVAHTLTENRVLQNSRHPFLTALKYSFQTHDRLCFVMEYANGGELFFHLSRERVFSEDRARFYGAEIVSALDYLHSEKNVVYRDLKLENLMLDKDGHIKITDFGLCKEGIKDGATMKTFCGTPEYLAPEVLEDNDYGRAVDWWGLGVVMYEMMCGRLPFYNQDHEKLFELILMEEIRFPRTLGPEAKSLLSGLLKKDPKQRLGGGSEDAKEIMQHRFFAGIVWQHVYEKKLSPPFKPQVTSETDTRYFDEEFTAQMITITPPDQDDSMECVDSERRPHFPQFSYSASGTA
Procedure, shortened: (§1)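 Kinase activity assayed with ATP at 100 µM, deliberately higher than usual assay ATP levels because the inhibitors are assumed ATP-competitive. Results are reported as percent inhibition of each kinase.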

[3] = molecular target: Mitogen-activated protein kinase 9 (Homo sapiens) (UniProt P45984); assay: Inhibition of human c-Jun N-terminal kinase-2 alpha-2 at 30 uM
Sequence of Mitogen-activated protein kinase 9 (Homo sapiens) (P45984 whole entry, looked up): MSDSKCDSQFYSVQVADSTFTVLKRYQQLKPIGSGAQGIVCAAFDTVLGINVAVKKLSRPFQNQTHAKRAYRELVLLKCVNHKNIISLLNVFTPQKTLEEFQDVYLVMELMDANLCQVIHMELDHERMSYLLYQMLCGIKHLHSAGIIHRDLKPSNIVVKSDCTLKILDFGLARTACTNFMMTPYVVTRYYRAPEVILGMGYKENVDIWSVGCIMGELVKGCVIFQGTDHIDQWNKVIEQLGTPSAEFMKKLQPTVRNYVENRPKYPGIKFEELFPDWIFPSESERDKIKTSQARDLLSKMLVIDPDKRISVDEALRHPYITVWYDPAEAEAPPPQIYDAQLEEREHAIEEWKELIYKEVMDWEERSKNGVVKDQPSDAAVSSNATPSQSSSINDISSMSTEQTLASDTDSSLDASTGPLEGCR
Procedure, shortened: as §1

[4] = molecular target: RAF proto-oncogene serine/threonine-protein kinase (Homo sapiens) (UniProt P04049); assay: Inhibition of human RAF proto-oncogene serine/threonine-protein kinase at 30 uM
Sequence of RAF proto-oncogene serine/threonine-protein kinase (Homo sapiens) (P04049 whole entry): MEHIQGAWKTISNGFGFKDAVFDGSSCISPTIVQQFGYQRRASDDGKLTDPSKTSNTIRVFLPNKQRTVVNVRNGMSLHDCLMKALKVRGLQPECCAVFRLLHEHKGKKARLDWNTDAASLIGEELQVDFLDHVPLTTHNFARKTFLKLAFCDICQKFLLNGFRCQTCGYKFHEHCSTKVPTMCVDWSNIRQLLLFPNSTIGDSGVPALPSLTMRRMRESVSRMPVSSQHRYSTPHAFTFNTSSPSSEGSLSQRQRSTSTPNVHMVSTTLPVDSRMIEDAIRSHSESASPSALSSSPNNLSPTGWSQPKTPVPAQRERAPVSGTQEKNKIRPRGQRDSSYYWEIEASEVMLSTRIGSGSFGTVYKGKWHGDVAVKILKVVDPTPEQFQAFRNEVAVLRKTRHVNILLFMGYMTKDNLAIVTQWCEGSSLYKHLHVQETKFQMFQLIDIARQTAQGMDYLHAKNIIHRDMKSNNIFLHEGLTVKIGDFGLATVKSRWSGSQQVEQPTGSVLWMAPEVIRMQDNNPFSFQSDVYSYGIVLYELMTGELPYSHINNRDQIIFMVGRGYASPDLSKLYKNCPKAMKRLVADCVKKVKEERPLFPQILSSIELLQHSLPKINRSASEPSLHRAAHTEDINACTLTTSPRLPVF
Procedure, shortened: as §1

[5] = molecular target: Protein kinase C alpha type (Homo sapiens) (UniProt P17252); assay: Inhibition of human Protein kinase C alpha; set-up: concentration or dose not given beside the values; conditions: concentration not given here
[6] = molecular target: Ca2+/calmodulin-dependent protein kinase II (CaM kinase II) (Rattus norvegicus) (UniProt P11275+P08413+P15791+P11730); assay: Inhibition of rat Calcium/calmodulin-dependent protein kinase type II at 30 uM; type: protein assay
Procedure, shortened: as §1

[7] = molecular target: Dual specificity mitogen-activated protein kinase kinase 1 (Homo sapiens) (UniProt Q02750); assay: Inhibition of human Mitogen activated protein kinase kinase 1 (MEK1) at 30 uM
Sequence of Dual specificity mitogen-activated protein kinase kinase 1 (Homo sapiens) (Q02750 whole entry): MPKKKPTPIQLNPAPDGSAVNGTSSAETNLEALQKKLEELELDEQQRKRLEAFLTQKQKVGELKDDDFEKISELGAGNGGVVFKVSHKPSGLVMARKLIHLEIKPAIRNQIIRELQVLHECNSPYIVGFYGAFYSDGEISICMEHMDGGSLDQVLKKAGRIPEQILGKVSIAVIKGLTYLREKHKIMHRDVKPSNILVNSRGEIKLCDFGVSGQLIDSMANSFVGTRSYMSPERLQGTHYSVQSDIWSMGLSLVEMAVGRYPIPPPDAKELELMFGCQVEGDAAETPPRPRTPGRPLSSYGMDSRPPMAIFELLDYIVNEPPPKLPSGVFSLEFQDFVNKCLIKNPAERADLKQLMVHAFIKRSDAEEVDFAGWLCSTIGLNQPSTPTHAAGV
Procedure, shortened: as §1

[8] = molecular target: cAMP-dependent protein kinase (PKA) (Homo sapiens) (UniProt P22694+P17612+P22612); assay: Inhibition of human cAMP-dependent protein kinase (PKA); type: protein assay; set-up: concentration or dose not given beside the values; conditions: concentration not given here
[9] = molecular target: Mitogen-activated protein kinase 8 (Homo sapiens) (UniProt P45983); assay: Inhibition of human c-Jun N-terminal kinase-1 alpha-1 at 30 uM
Sequence of Mitogen-activated protein kinase 8 (Homo sapiens) (P45983 whole entry): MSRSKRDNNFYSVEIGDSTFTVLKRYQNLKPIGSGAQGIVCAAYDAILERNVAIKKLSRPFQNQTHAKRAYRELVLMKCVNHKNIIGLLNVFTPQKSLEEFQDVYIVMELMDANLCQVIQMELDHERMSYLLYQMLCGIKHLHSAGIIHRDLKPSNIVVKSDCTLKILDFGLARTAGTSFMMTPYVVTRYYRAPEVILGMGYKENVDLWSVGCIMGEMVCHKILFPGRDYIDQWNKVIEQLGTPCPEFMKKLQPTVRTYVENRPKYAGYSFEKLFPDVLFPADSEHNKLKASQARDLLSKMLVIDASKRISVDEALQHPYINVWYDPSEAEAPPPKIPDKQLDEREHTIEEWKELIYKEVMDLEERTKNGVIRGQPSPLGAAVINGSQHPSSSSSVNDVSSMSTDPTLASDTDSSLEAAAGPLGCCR
Procedure, shortened: as §1

[10] = molecular target: Glycogen synthase kinase-3 beta (Homo sapiens) (UniProt P49841); assay: Inhibition of human Glycogen synthase kinase-3 beta at 30 uM
Procedure, shortened: as §1

[11] = molecular target: Mitogen-activated protein kinase 10 (Rattus norvegicus) (UniProt P49187); assay: Inhibition of rat c-Jun N-terminal kinase-3 at 30 uM
Sequence of Mitogen-activated protein kinase 10 (Rattus norvegicus) (P49187 whole entry): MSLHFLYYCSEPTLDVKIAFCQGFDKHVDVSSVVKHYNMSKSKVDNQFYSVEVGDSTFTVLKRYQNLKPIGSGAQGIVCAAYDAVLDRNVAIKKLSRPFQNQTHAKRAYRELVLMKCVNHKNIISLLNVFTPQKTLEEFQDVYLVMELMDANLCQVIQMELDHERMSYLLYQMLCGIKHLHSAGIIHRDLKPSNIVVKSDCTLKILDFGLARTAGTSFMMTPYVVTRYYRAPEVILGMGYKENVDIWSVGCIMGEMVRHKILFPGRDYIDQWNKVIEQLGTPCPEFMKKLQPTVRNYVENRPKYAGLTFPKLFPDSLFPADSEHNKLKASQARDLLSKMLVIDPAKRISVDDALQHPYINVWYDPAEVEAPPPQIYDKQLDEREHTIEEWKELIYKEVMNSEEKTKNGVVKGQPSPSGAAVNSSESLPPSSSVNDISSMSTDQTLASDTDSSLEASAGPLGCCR
Procedure, shortened: as §1

[12] = molecular target: Mitogen-activated protein kinase 14 (Homo sapiens) (UniProt Q16539); assay: Inhibition of human stress-activated protein kinase-2 alpha (p38 MAP-kinase) at 30 uM
Sequence of Mitogen-activated protein kinase 14 (Homo sapiens) (Q16539 whole entry): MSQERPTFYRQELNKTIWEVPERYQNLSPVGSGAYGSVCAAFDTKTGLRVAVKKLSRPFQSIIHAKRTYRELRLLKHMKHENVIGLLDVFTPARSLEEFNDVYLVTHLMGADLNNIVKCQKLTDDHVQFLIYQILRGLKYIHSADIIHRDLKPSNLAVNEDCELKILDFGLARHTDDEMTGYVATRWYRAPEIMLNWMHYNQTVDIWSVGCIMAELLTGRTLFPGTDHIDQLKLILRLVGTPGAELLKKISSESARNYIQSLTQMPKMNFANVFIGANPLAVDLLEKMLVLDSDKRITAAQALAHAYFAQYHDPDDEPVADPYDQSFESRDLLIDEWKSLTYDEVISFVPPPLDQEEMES
Procedure, shortened: as §1

[13] = molecular target: Tyrosine-protein kinase Lck (Homo sapiens) (UniProt P06239); assay: Inhibition of human lymphocyte protein tyrosine kinase Lck at 30 uM
Sequence of Tyrosine-protein kinase Lck (Homo sapiens) (P06239 2-509 limits assumed): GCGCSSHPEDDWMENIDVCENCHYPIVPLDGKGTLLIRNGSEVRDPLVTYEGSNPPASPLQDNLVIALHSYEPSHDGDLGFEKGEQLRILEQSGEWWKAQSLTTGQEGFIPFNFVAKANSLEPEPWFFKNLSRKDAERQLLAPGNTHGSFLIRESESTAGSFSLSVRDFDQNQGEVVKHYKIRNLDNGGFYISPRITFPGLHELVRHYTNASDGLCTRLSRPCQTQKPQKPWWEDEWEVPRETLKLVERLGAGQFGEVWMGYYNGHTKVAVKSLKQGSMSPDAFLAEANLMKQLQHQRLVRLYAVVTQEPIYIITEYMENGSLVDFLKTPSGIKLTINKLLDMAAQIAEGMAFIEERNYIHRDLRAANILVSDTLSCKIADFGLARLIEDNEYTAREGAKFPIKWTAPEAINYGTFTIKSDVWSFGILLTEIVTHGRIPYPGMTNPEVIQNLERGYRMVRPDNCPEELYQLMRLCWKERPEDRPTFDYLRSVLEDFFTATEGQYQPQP
Procedure, shortened: as §1

[14] = molecular target: Mitogen-activated protein kinase 1 (Homo sapiens) (UniProt P28482); assay: Inhibition of human Mitogen-activated protein kinase 2 at 30 uM
Sequence of Mitogen-activated protein kinase 1 (Homo sapiens) (P28482 whole entry): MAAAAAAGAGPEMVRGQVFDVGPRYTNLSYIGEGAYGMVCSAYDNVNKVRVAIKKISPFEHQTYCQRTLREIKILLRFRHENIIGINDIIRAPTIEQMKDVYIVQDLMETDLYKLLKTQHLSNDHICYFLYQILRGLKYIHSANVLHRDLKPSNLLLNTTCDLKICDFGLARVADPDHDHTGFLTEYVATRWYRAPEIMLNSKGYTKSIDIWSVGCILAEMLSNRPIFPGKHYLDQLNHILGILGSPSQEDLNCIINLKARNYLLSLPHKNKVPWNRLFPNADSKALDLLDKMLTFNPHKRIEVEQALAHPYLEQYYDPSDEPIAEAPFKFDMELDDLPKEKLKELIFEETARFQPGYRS
Procedure, shortened: as §1

## Cn1c(-c2ccccc2)nc2c(-c3ccc(F)cc3)ncnc21
[1]
  inhibition: 0%
[2]
  inhibition: 31%
[3]
  inhibition: 8%
[4]
  inhibition: 24%
[5]
  inhibition: 17%
[6]
  inhibition: 5%
[7]
  inhibition: 5%
[8]
  inhibition: 0%
[9]
  inhibition: 2%
[10]
  inhibition: 26%
[11]
  inhibition: 12%
[12]
  inhibition: 23%
[13]
  inhibition: 17%
[14]
  inhibition: 1%

## Cn1cnc2c(Sc3ccccc3)ncnc21
[1]
  inhibition: 6%
[2]
  inhibition: 0%
[3]
  inhibition: 6%
[4]
  inhibition: 10%
[5]
  inhibition: 13%
[6]
  inhibition: 8%
[7]
  inhibition: 3%
[8]
  inhibition: 0%
[9]
  inhibition: 3%
[10]
  inhibition: 3%
[11]
  inhibition: 7%
[12]
  inhibition: 17%
[13]
  inhibition: 6%
[14]
  inhibition: 12%

## Nc1ncnc2c1ncn2Cc1ccc(F)cc1
[1]
  inhibition: 0%
[2]
  inhibition: 0%
[3]
  inhibition: 0%
[4]
  inhibition: 16%
[5]
  inhibition: 16%
[6]
  inhibition: 9%
[7]
  inhibition: 7%
[8]
  inhibition: 0%
[9]
  inhibition: 0%
[10]
  inhibition: 5%
[11]
  inhibition: 9%
[12]
  inhibition: 8%
[13]
  inhibition: 22%
[14]
  inhibition: 0%

## Cn1c(-c2ccc([S+](C)[O-])cc2)nc2c(Sc3ccccc3)ncnc21 (stereo unspecified)
[1]
  inhibition: 1%
[2]
  inhibition: 4%
[3]
  inhibition: 0%
[4]
  inhibition: 0%
[5]
  inhibition: 8%
[6]
  inhibition: 8%
[7]
  inhibition: 3%
[8]
  inhibition: 0%
[9]
  inhibition: 0%
[10]
  inhibition: 4%
[11]
  inhibition: 6%
[12]
  inhibition: 27%
[13]
  inhibition: 30%
[14]
  inhibition: 0%

## Cn1c(C#CCCO)nc2c(Sc3ccccc3)ncnc21
[1]
  inhibition: 0%
[2]
  inhibition: 33%
[3]
  inhibition: 0%
[4]
  inhibition: 0%
[5]
  inhibition: 18%
[6]
  inhibition: 10%
[7]
  inhibition: 0%
[8]
  inhibition: 0%
[9]
  inhibition: 0%
[10]
  inhibition: 0%
[11]
  inhibition: 0%
[12]
  inhibition: 3%
[13]
  inhibition: 11%
[14]
  inhibition: 0%

## Cn1c(-c2ccc([S+](C)[O-])cc2)nc2c(Sc3ccc(F)cc3)ncnc21 (stereo unspecified)
[1]
  inhibition: 0%
[2]
  inhibition: 10%
[3]
  inhibition: 1%
[4]
  inhibition: 4%
[5]
  inhibition: 15%
[6]
  inhibition: 12%
[7]
  inhibition: 1%
[8]
  inhibition: 4%
[9]
  inhibition: 0%
[10]
  inhibition: 4%
[11]
  inhibition: 10%
[12]
  inhibition: 44%
[13]
  inhibition: 30%
[14]
  inhibition: 0%

## Cn1c(-c2ccc(S(C)(=O)=O)cc2)nc2c(Sc3ccc(F)cc3)ncnc21
[1]
  inhibition: 0%
[2]
  inhibition: 4%
[3]
  inhibition: 2%
[4]
  inhibition: 6%
[5]
  inhibition: 7%
[6]
  inhibition: 0%
[7]
  inhibition: 0%
[8]
  inhibition: 3%
[9]
  inhibition: 0%
[10]
  inhibition: 0%
[11]
  inhibition: 5%
[12]
  inhibition: 19%
[13]
  inhibition: 10%
[14]
  inhibition: 0%

## Fc1ccc(Oc2[nH]cnc3ncnc2-3)cc1
[1]
  inhibition: 9%
[2]
  inhibition: 0%
[3]
  inhibition: 0%
[4]
  inhibition: 1%
[5]
  inhibition: 3%
[6]
  inhibition: 0%
[7]
  inhibition: 0%
[8]
  inhibition: 0%
[9]
  inhibition: 0%
[10]
  inhibition: 0%
[11]
  inhibition: 0%
[12]
  inhibition: 18%
[13]
  inhibition: 0%
[14]
  inhibition: 0%

## Cn1c(-c2ccccc2)nc2c(Sc3ccc(F)cc3)ncnc21
[1]
  inhibition: 9%
[2]
  inhibition: 29%
[3]
  inhibition: 0%
[4]
  inhibition: 14%
[5]
  inhibition: 17%
[6]
  inhibition: 8%
[7]
  inhibition: 7%
[8]
  inhibition: 3%
[9]
  inhibition: 2%
[10]
  inhibition: 22%
[11]
  inhibition: 16%
[12]
  inhibition: 29%
[13]
  inhibition: 20%
[14]
  inhibition: 1%
